From article PMC5557381 (European journal of medicinal chemistry, 2015) come the findings set out here.

As usually defined, the EC50 is the concentration needed to bring the measured effect to its halfway point.

For test [1], the system named is MH-14 cells carrying stably replicating HCV sub genomic replicon gt 1b. The test can be described thus: HCV RNA by quantitative RT-PCR in reporter free MH-14 cells. In kind it is cell-based, Hepatitis C virus genotype 1b. Conditions: Hepatitis C virus, GT1B, MH14, read-out: EC50, HCV RNA in MH-14 cells.
In test [2] the target is HCV NS5B polymerase (NS5BCΔ21) (Hepatitis C virus genotype 1b, UniProt Q9WMX2). The test can be described thus: NS5B RdRp primer-dependent elongation assay. In kind it is biochemical. Conditions: 50 µM, preliminary assay, data not shown.
For the next test, the target named is HCV NS3 helicase (NS3h) (Hepatitis C virus genotype 1b, UniProt Q9WMX2). The test can be described thus: Molecular beacon based NS3 helicase assay. In kind it is biochemical. Conditions: concentrations as high as 500 µM, data not shown.
Test [3] concerns HCV IRES mediated translation. The test is described as follows: HCV IRES mediated translation dual luciferase reporter assay in Huh7.5 cells. The test is classed as cell-based, Hepatitis C virus. Conditions: data not shown. (In general: Reporter assays use an easily measured gene product as a stand-in for the process of interest.)
Another test has as its system cyclooxygenase-2. The test is described as follows: Host-factor reporter assay pCOX-2-FLuc in MH-14 cells. The note with it: 5, 10 and 25 µM, 48 h. In kind it is cell-based. Put shortly: (§1)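 MH-14 hepatoma cells stably carrying an HCV gt 1b subgenomic replicon were transfected with 300 ng of the gene-specific luciferase reporter plasmid. At 16 h post-transfection, cells were exposed to test compound or to DMSO as control for 48 h. Luciferase activity was then read, with transfection efficiency normalised to Renilla luciferase expression.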

A further test relates to heme oxygenase-1. The test can be described thus: Host-factor reporter assay pHO-1-Luc in MH-14 cells. In kind it is cell-based. Conditions: 5, 10 and 25 µM, 48 h. Put shortly: as §1
The test system of test [4] is interferon-stimulated response element. The test can be described thus: Host-factor reporter assay pISRE-Luc in MH-14 cells. In kind it is cell-based. The note with it: 5, 10 and 25 µM, 48 h. The essentials:
as §1

Test [5] relates to anti-oxidant response element. The test can be described thus: Host-factor reporter assay p3xARE-Luc in MH-14 cells. In kind it is cell-based. The note with it: 5, 10 and 25 µM, 48 h. The essentials: as §1

Molecules are shown by their SMILES.

Regarding `c1ccc(Cn2c(-c3ccccc3)cc3c2CCCC3)cc1` [Compound 39], the EC50 in test [1] worked out at 3.13 µM. Also, the “Inhibition of NS5B RdRp activity” value in test [2] was “no effect”. The “Inhibition of NS3 helicase unwinding of a DNA substrate” value at HCV NS3 helicase (NS3h) is listed as “no effect”. The “Effect on HCV IRES mediated translation” value in test [3] is reported as “no effect”. Further, the “Effect on cyclooxygenase-2 reporter” value in the test on cyclooxygenase-2 is “no effect”. In addition, the “Effect on heme oxygenase-1 reporter” value in the test on heme oxygenase-1 is “no effect”. For the same compound, in test [4], the “Effect on interferon-stimulated response element reporter” value is “no effect”. Also, the “Effect on anti-oxidant response element reporter” value in test [5] is “no effect”.
